Published values from different studies.
Protocols differ between the studies behind these lines.
Target: Tyrosine-protein kinase Fyn (FYN, Homo sapiens, UniProt P06241)

Compound	read-out	technique	tested at	remaining binding
CC1CCCN1c1nccc(-c2cnn3ncccc23)n1 (stereo not drawn)	binding		1 µM	69%
COc1cnc(Nc2cccc(S(N)(=O)=O)c2)nc1N1CCN(c2ccccc2)CC1	binding	competition with immobilised ligand	1 µM	99%
CCOCCn1cc(C(=O)Nc2ccc(-n3nc(-c4cccnc4)cc3C(F)(F)F)cn2)ccc1=O	cell-free assay	competition with immobilised ligand	1 µM	53%
CN(C)c1nccc(-c2cnc3ncccn23)n1	binding		1 µM	99%
FC(F)(F)Oc1cccc(-c2cnc3ccc(-c4ccncc4)nn23)c1	cell-free assay	competition with immobilised ligand	5 µM	51%
CNC(=O)[C@@H]1CC[C@@H](n2c(-c3ccc4cnccc4c3)nc3ccc(C(=O)NCc4cccc(C(N)=O)c4)cc32)C1	binding	competition with immobilised ligand	1 µM	100%
C[C@H]1CCN(c2nccc(-c3cnn4ncccc34)n2)C1	binding		1 µM	100%
CCN1CCN(Cc2ccc(C(=O)Nc3ccc(C)c(Oc4ccc5c(c4)CC(=O)N5)c3)cc2C(F)(F)F)CC1	binding	competition with immobilised ligand	1 µM	90%
O=C(NCCCN1CCOCC1)c1ccc(Nc2nccc(-c3cc4ccccc4s3)n2)cc1	binding	competition with immobilised ligand	1 µM	94%
O=C(NCC1CCOCC1)c1n[nH]cc1NC(=O)c1c(F)cccc1F	binding	competition with immobilised ligand	1 µM	100%
O=C(c1ccc(Nc2ncc(Cl)c(-c3cc4ccccc4s3)n2)cc1)N1CCC(N2CCCC2)CC1	binding	competition with immobilised ligand	1 µM	96%
COc1ccc2c(c1)O[C@H](c1ccc(OC)c(OC)c1)C[C@@H]2NC(=O)C1(c2ccc3c(c2)OC(F)(F)O3)CC1	cell-free assay	competition with immobilised ligand	1 µM	100%
COc1ncc2cc3ccccc3nc2c1C#N	cell-free assay	competition with immobilised ligand	5 µM	100%
Cn1cc(Cl)c2c(Oc3c(F)cc(Nc4cc(Cl)nc(N)n4)cc3F)ccnc21	cell-free assay	competition with immobilised ligand	0.1 µM	80%
Cc1cnc(Nc2ccc(C(=O)N3CCC(N4CCCC4)CC3)cc2)nc1-c1cc2ccccc2s1	binding	competition with immobilised ligand	1 µM	78%
O=C(NCc1ncc(C(F)(F)F)cc1Cl)c1ccc2c(c1)C1(CCS(=O)(=O)CC1)[C@H](C1CC1)N2S(=O)(=O)c1ccc(F)cc1	cell-free assay	competition with immobilised ligand	1 µM	100%
Cc1cnn2ncc(-c3ccnc(N(C)C)n3)c2c1	binding		1 µM	98%
C[C@H](c1ccc(F)cc1)N(Cc1cccc(C(=O)O)c1)C(=O)c1cnc2ccccc2c1	cell-free assay	competition with immobilised ligand	1 µM	63%
c1cncc(-c2cccc(Nc3nccc(NC4CCCCC4)n3)c2)c1	binding	competition with immobilised ligand	10 µM	45%
NS(=O)(=O)c1cc(NC(=O)C2(c3ccccc3Cl)CC2)ccc1Oc1cccc(Cl)c1	cell-free assay	competition with immobilised ligand	1 µM	100%
CN(CCCC(F)(F)F)c1nccc(-c2cnn3ncccc23)n1	binding		1 µM	82%
